The list is not random: actives were taken first. Their share in the collection is about 2.2%.
MT1-MMP act inh = blockers of MT1-MMP proenzyme processing, primary screen, HT1080 RFP-PRO-GFP cells, GFP/RFP fluorescence | GFP/RFP ratio fluorescence, overnight; percent of plate control window, DMSO zero | 360,000 tested, 0.061% active | Matrix metalloproteinase-14 (Homo sapiens), P50281 | GFP/RFP ratio change, % at 20 µM;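 active = GFP/RFP ratio change of at least 30% with cell ATP level not reduced by more than half and red fluorescence within 50% of control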
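Test system: HT1080 cells expressing an RFP-PRO-GFP fluorescent reporter construct / Compound dosing: single-point 20 µM compound, 1% DMSO / Schedule: cells overnight before dosing, compound overnight, 37 °C, 5% CO2 / Evaluation: GFP/RFP fluorescence ratio / Control set: DMSO and RFP-L50D-GFP cell wells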
DDE Tn7 FP inh = inhibitors of Tn7 peptide binding to fibrin DD(E), primary screen, biochemical, fluorescence polarization, human fibrin, Tn7 probe; Fibrinogen beta chain (Homo sapiens), P02675; FP displacement of FITC-Tn7 peptide from fibrin DD(E); 0% = median of compound wells per plate; inhibition, % at 8.3 µM; 370,000 tested, 0.13% active; AID 720508, 2013;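 active = inhibition above the mean of compounds falling within the control limits plus 3 SD of them, cut at about 14% in these data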;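 note: 0% = plate median of compound wells and 100% = 10 µM Aha-Tn7 peptide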
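Test system – human fibrin DD(E) · Times – 10 min preincubation, 3 h with tracer, room temperature · Detection – fluorescence polarization of the labelled Tn7 tracer · Measure – percent inhibition normalized to high-control wells · Benchmarks – high control wells with 10 µM unlabelled Aha-Tn7 peptide (full inhibition) · Repeats – singlicate testing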
DDE Tn6 FP inh = inhibitors of Tn6 peptide binding to fibrin DD(E), primary screen, biochemical, fluorescence polarization, human fibrin, Tn6 probe | inhibition, % at 8.3 µM | Fibrin DD(E) TRITC-Tn6 fluorescence polarization displacement | 370,000 tested, 0.21% active | AID 720509, 2013;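 active = inhibition above a per-campaign cutoff: mean of compounds within control limits plus 3 SD, cut at about 15% in these data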;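 note: 0% = median of all compound wells on the plate and 100% = blocking peptide control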
KLK7 zymogen act = proKLK7 zymogen activators, primary screen, biochemical, fluorescence intensity | Kallikrein-7 (Homo sapiens), P49862 | purified proKLK7, EDANS-DABCYL substrate fluorescence; 100% is mature enzyme control, 0% vehicle | activation, % at 7 µM | 370,000 tested, 0.9% active | AID 652039, 2013;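 active = activation above the mean of all tested compounds plus 3 SD, computed per campaign excluding outliers beyond control limits, cut at about 13% in these data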
SKN-1 inh = suppressors of acrylamide-induced Pgst-4::GFP reporter in worms, primary screen, SKN-1 inhibitor project, whole organism, uHTS, GFP/RFP fluorescence ratio, strain VP596; C. elegans VP596 Pgst-4::GFP/RFP ratio, 24 h; inhibition, % at 21.8 µM; 360,000 tested, 0.49% active; AID 624304, 2012;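 active = interference check ratio from 0.5 to 1.5 plus GFP to RFP signal ratio inhibition reaching or exceeding a fixed threshold, cut at about 30% in these data, passing the limit was not always enough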
Neddylation inh = inhibitors of cullin neddylation, primary screen, biochemical, TR-FRET, uHTS, NAE and Ubc12; 360,000 tested, 0.58% active; calls only at 25 µM; in the data active = inhibition above about 36%
Target sequence (P61081 whole entry, looked up): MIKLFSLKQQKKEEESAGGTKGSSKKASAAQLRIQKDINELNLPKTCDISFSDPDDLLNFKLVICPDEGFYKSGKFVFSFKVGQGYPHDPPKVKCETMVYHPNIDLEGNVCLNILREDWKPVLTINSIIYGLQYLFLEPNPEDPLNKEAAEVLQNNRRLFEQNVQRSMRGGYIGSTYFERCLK
Target sequence (Q13564 whole entry, looked up): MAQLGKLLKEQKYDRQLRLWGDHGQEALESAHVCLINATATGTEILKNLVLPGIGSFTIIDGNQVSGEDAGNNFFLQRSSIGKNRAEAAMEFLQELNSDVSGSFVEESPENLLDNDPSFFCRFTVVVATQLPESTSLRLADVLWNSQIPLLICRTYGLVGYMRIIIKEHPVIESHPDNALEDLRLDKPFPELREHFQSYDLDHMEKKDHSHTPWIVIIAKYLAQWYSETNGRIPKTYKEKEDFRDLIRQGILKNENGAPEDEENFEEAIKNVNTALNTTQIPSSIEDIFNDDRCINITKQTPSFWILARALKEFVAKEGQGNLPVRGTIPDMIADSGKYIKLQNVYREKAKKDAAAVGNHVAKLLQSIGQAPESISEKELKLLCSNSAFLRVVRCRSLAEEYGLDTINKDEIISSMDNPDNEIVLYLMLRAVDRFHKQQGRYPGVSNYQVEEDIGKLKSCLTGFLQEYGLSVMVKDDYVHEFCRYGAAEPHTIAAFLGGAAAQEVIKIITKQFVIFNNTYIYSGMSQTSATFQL
Neddyl inh conf = blockade of NEDD8 conjugation to cullin – biochemical, TR-FRET, single concentration, confirmation; shares compounds with Neddylation inh; TR-FRET cullin neddylation biochemical assay; calls only at 25 µM; 1,800 tested, 13% active; AID 652217, 2013; in the data active = inhibition above about 40%;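 note: neddylation substrate is the cullin 1 ring ligase complex with SKP2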
* marks the source's active call; other numbers are inactive results.

Cc1ccc2c([N+](=O)[O-])c(C)ccc2n1 was read as MT1-MMP act inh -8.7, DDE Tn7 FP inh -1.2, DDE Tn6 FP inh -10.2, KLK7 zymogen act 0.5, SKN-1 inh 35.4* and Neddylation inh inactive.
S=c1[nH]nc(-c2cc(-c3ccccc3)n[nH]2)n1/N=C/c1c(Cl)cccc1Cl was read as MT1-MMP act inh -1.7, DDE Tn7 FP inh 2.0, DDE Tn6 FP inh -2.6, KLK7 zymogen act 0.6, SKN-1 inh 4.0, Neddylation inh active and Neddyl inh conf inactive.
Cc1ccsc1/C=N/Nc1nc(Cl)c(Cl)cc1Cl was read as MT1-MMP act inh 3.5, DDE Tn7 FP inh -2.8, DDE Tn6 FP inh -3.2, KLK7 zymogen act -2.4, SKN-1 inh 2.3, Neddylation inh active and Neddyl inh conf inactive.
Cn1c(=O)n(C)c2cc(S(=O)(=O)Nc3ccccc3C(=O)O)ccc21 was read as MT1-MMP act inh -3.5, DDE Tn7 FP inh -0.4, DDE Tn6 FP inh -9.1, KLK7 zymogen act -0.2, SKN-1 inh 8.2, Neddylation inh active and Neddyl inh conf inactive.
Screening O=C(CN(c1ccc(F)cc1)S(=O)(=O)c1ccccc1)NCc1ccco1 returned MT1-MMP act inh -3.6, DDE Tn7 FP inh 6.7, DDE Tn6 FP inh 1.9, KLK7 zymogen act 0.5, SKN-1 inh -0.3 and Neddylation inh inactive.
O=C(NCCCN1CCCC1=O)c1c(O)nc2ccccn2c1=O was read as MT1-MMP act inh -1.8, DDE Tn7 FP inh -6.8, DDE Tn6 FP inh -6.9, KLK7 zymogen act 6.1, SKN-1 inh -1.5, Neddylation inh active and Neddyl inh conf inactive.
COc1ccc(-n2cnc3cc([N+](=O)[O-])ccc32)cc1 was read as MT1-MMP act inh -3.2, DDE Tn7 FP inh -1.8, DDE Tn6 FP inh 4.3, KLK7 zymogen act -0.4, SKN-1 inh -2.1 and Neddylation inh inactive.
For O=S1(=O)c2cccc3cccc(c23)N1CCBr the results were MT1-MMP act inh 2.1, DDE Tn7 FP inh 6.8, DDE Tn6 FP inh 4.2, KLK7 zymogen act 9.9, SKN-1 inh 5.8, Neddylation inh active and Neddyl inh conf inactive.
`COc1cc2ccnc(C=NO)c2cc1OC` gave MT1-MMP act inh -15.5, DDE Tn7 FP inh 3.6, DDE Tn6 FP inh -4.0, KLK7 zymogen act -4.5, SKN-1 inh 2.9, Neddylation inh active and Neddyl inh conf inactive.
Screening CN(C)c1ccc2c(=O)c3ccccc3oc2n1 returned MT1-MMP act inh 5.8, DDE Tn7 FP inh -3.5, DDE Tn6 FP inh -1.7, KLK7 zymogen act -0.5, SKN-1 inh 1.9, Neddylation inh active and Neddyl inh conf inactive.
Screening O=C(Cn1cc2c(n1)CCCCC2)NCc1ccccn1 returned MT1-MMP act inh 1.1, DDE Tn7 FP inh 7.1, DDE Tn6 FP inh -1.1, KLK7 zymogen act 0.2, SKN-1 inh 3.3 and Neddylation inh inactive.
For CC(C)CN(C(=O)COC(=O)c1cccnc1Cl)c1c(N)n(Cc2ccccc2)c(=O)[nH]c1=O the results were MT1-MMP act inh -0.7, DDE Tn7 FP inh -2.5, DDE Tn6 FP inh 0.9, KLK7 zymogen act -0.3, SKN-1 inh -4.7 and Neddylation inh inactive.
Screening CCOC(=O)C1CC(=NO)c2ccc(OC)c(OC)c2C1 (stereo unspecified) returned MT1-MMP act inh -3.5, DDE Tn7 FP inh 5.1, DDE Tn6 FP inh -2.0, KLK7 zymogen act 0.8, SKN-1 inh 7.9, Neddylation inh active and Neddyl inh conf inactive.
CCCSc1ccc([C@@H]2[C@@H]3C(=O)N(C)C(=O)[C@@H]3[C@]3(C(=O)OC)CCCCN23)cc1OC was read as MT1-MMP act inh -2.2, DDE Tn7 FP inh 6.6, DDE Tn6 FP inh 1.1, KLK7 zymogen act 0.1, SKN-1 inh -3.2 and Neddylation inh inactive.
O=C(COc1ccccc1)Nc1ccc(-c2nnc(-c3ccco3)o2)cc1 was read as MT1-MMP act inh 5.6, DDE Tn7 FP inh -3.0, DDE Tn6 FP inh 2.6, KLK7 zymogen act 0.2, SKN-1 inh 18.7, Neddylation inh active and Neddyl inh conf inactive.
Screening CCOC(=O)c1ccc(NC(=O)CCc2nnc3ccc(N4CCN(C)CC4)nn23)cc1 returned MT1-MMP act inh -1.9, DDE Tn7 FP inh -11.4, DDE Tn6 FP inh 2.3, KLK7 zymogen act 0.2, SKN-1 inh 11.1 and Neddylation inh inactive.
`COc1ccc2c(c1)[nH]c1c(Cl)ncnc12` gave MT1-MMP act inh 7.4, DDE Tn7 FP inh 0.7, DDE Tn6 FP inh -8.3, KLK7 zymogen act 0.0, SKN-1 inh -2.7, Neddylation inh active and Neddyl inh conf inactive.
`O=C(O)CCNc1cc2ccccc2cc1C(=O)O` gave MT1-MMP act inh -3.1, DDE Tn7 FP inh 0.9, DDE Tn6 FP inh -0.6, KLK7 zymogen act 0.3, SKN-1 inh 36.5* and Neddylation inh inactive.
`Cc1cc(C)c2cc(C#N)c(N3CCCN(C(=S)NCCCN(C)C)CC3)nc2c1` gave MT1-MMP act inh -0.5, DDE Tn7 FP inh 0.6, DDE Tn6 FP inh -4.5, KLK7 zymogen act 1.5, SKN-1 inh 9.4 and Neddylation inh inactive.
CN1C(=O)/C(=C\c2ccccc2OCc2ccccc2)SC1=S was read as MT1-MMP act inh 1.1, DDE Tn7 FP inh 4.7, DDE Tn6 FP inh 2.4, KLK7 zymogen act 0.3, SKN-1 inh 0.4 and Neddylation inh inactive.
For C/C(=N\OCc1ccccc1C#N)c1cc2ccccc2o1 the results were MT1-MMP act inh 1.3, DDE Tn7 FP inh -4.0, DDE Tn6 FP inh 3.9, KLK7 zymogen act -0.3, SKN-1 inh -1.4 and Neddylation inh inactive.
For COc1cccc(NC(=O)c2cnc(SCC(=O)NCc3ccc4c(c3)OCO4)n(C)c2=O)c1 the results were MT1-MMP act inh 4.4, DDE Tn7 FP inh -1.3, DDE Tn6 FP inh -3.0, KLK7 zymogen act 0.5, SKN-1 inh -5.3 and Neddylation inh inactive.

Source: PubChem BioAssay (several laboratories)
